Measured values as given in ChEMBL document CHEMBL4706597, “Structure-guided optimization and mechanistic study of a class of quinazolinone-threonine hybrids as antibacterial ThrRS inhibitors” (Eur J Med Chem, 2020).
Values after ≈ are worked out from the molar mass of the structure shown. Active and inactive are the calls of the source. The calls are words filed in the database; no cut-off is given here.

Tests used:
Salmonella enterica [1] = assay: Binding affinity to Salmonella enterica Threonyl-tRNA synthetase assessed as change in melting temperature at 0.5 mM incubated for 10 mins by SYPRO orange dye-based thermal shift assay
Procedure, shortened: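 SeThrRS 8 μM in 100 mM HEPES pH 7.5, 150 mM NaCl, 4× SYPRO orange, with 0.5 mM compound or 0.5% DMSO blank; 25 °C for 10 min, then ramped 25 to 95 °C at 1 °C/min, fluorescence read every 30 s. Tm fitted from melt curve; ΔTm = with minus without compound; mean of three independent experiments.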

Salmonella enterica [2] = assay: Inhibition of Salmonella enterica Threonyl-tRNA synthetase assessed as reduction in aminoacylation activity at 100 uM using L-threonine as substrate incubated for 3 hrs by Kinase-glo luminescence assay relative to control
Procedure, shortened: (§1)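 3 h at room temperature, stopped with Kinase-Glo, luminescence read. Inhibition % = (RLU compound − RLU blank)/(RLU no-enzyme − RLU blank) × 100, at 100 μM compound. IC50 run for compounds above 50% inhibition at 100 μM, fitted as 100/(1+([I]/IC50)^B). Mean of three independent assays.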

[3] = Inhibition of Salmonella enterica Threonyl-tRNA synthetase assessed as reduction in aminoacylation activity using L-threonine as substrate incubated for 3 hrs by Kinase-glo luminescence assay; procedure, shortened: as §1
Staphylococcus aureus [4] = assay: Antibacterial activity against Staphylococcus aureus ATCC 29213 assessed as reduction in bacterial growth incubated for 18 hrs by CLSI based broth microdilution assay; assay type: functional
Procedure, shortened: (§2)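 Broth microdilution per CLSI; compounds in 2-fold dilutions starting from 256 μg/mL. Defined medium: M9 with 0.4% glucose plus 100 μM of all canonical amino acids. MIC read as growth end point.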

Staphylococcus aureus [5] = assay: Antibacterial activity against methicillin-resistant Staphylococcus aureus R3708 assessed as reduction in bacterial growth incubated for 18 hrs by CLSI based broth microdilution assay; assay type: functional
Procedure, shortened: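 Broth microdilution under CLSI conditions, with 2-fold compound dilutions starting at 256 μg/mL. Medium was M9 with 0.4% glucose, supplemented with 100 μM of all canonical amino acids.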

Enterococcus faecalis = assay: Antibacterial activity against Enterococcus faecalis ATCC 29212 assessed as reduction in bacterial growth incubated for 18 hrs by CLSI based broth microdilution assay; assay type: functional; procedure, shortened: as §2
Escherichia coli = assay: Antibacterial activity against Escherichia coli ATCC 25922 assessed as reduction in bacterial growth incubated for 18 hrs by CLSI based broth microdilution assay; assay type: functional; procedure, shortened: as §2
Salmonella enterica [6] = assay: Antibacterial activity against Salmonella enterica 87 assessed as reduction in bacterial growth incubated for 18 hrs by CLSI based broth microdilution assay; assay type: functional; procedure, shortened: as §2
Pseudomonas aeruginosa = assay: Antibacterial activity against Pseudomonas aeruginosa ATCC 27853 assessed as reduction in bacterial growth incubated for 18 hrs by CLSI based broth microdilution assay; assay type: functional; procedure, shortened: as §2
Salmonella enterica [7] = assay: Potency index, ratio of IC50 of parent compound to IC50 of compound for inhibition of Salmonella enterica Threonyl-tRNA synthetase assessed as reduction in aminoacylation activity using L-threonine as substrate incubated for 3 hrs by Kinase-glo luminescence assay
[8] = Binding affinity to Salmonella enterica Threonyl-tRNA synthetase at 200 uM by isothermal titration calorimetry
Procedure, shortened: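 ITC: 20 μM SeThrRS in cell, 200 μM ligand in syringe, both in 20 mM HEPES pH 7.5, 150 mM NaCl. First injection 5 μL, then 24 × 10 μL at 180 s spacing. Ligand-into-buffer isotherm subtracted as baseline; one-site model fit gives Kd, ΔH, ΔS, N.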

Salmonella enterica [9] = assay: Inhibition of Salmonella enterica Threonyl-tRNA synthetase assessed as reduction in aminoacylation activity at 10 uM using increasing concentration of L-threonine as substrate incubated for 3 hrs by Kinase-glo luminescence assay
Procedure, shortened: (§3)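 Aminoacylation by SeThrRS followed as ATP consumption (Kinase-Glo luminescence) after 3 h at room temperature. Inhibitor held at 10 μM while one substrate (L-Thr, tRNA^Thr or ATP, per line) was raised stepwise to test competition. Other components as in the standard assay.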

Salmonella enterica [10] = assay: Inhibition of Salmonella enterica Threonyl-tRNA synthetase assessed as reduction in aminoacylation activity at 10 uM using increasing concentration of t-RNAthr as substrate incubated for 3 hrs by Kinase-glo luminescence assay; procedure, shortened: as §3
Salmonella enterica [11] = assay: Inhibition of Salmonella enterica Threonyl-tRNA synthetase assessed as reduction in aminoacylation activity at 10 uM using increasing concentration of ATP as substrate incubated for 3 hrs by Kinase-glo luminescence assay; procedure, shortened: as §3

Row | Structure (SMILES) | ΔTm (Salmonella enterica [1]) [°C] | inhibition (Salmonella enterica [2]) [%] | IC50 [3] [nM] | MIC (Staphylococcus aureus [4]) [µg/mL] | MIC (Staphylococcus aureus [5]) [µg/mL] | MIC (Enterococcus faecalis) [µg/mL] | MIC (Escherichia coli) [µg/mL] | MIC (Salmonella enterica [6]) [µg/mL] | MIC (Pseudomonas aeruginosa) [µg/mL] | further results
1 | C=CCN[C@H](C(=O)NC/C=C/Cn1cnc2cc(Cl)c(Cl)cc2c1=O)[C@@H](C)O | 22.1 | 100 | 1200 | – | – | – | – | – | – | –
2 | O=C1CC[C@@H](C(=O)NC/C=C/Cn2cnc3cc(Cl)c(Cl)cc3c2=O)N1 | -0.4 | 5 | – | – | – | – | – | – | – | –
3 | CCN[C@H](C(=O)NC/C=C/Cn1cnc2cc(Cl)c(Cl)cc2c1=O)[C@@H](C)O | 22.5 | 100 | 960 | 64 (≈ 155 µM) | 32 (≈ 77.4 µM) | 32 (≈ 77.4 µM) | 16 (≈ 38.7 µM) | 32 (≈ 77.4 µM) | 32 (≈ 77.4 µM) | –
4 | O=C1CC[C@H](C(=O)NC/C=C/Cn2cnc3cc(Cl)c(Cl)cc3c2=O)N1 | -0.2 | 0 | – | – | – | – | – | – | – | –
5 | CN[C@H](CC(C)C)C(=O)N[C@H]1C(=O)N[C@@H](CC(N)=O)C(=O)N[C@H]2C(=O)N[C@H]3C(=O)N[C@H](C(=O)N[C@H](C(=O)O)c4cc(O)cc(O)c4-c4cc3ccc4O)[C@H](O)c3ccc(c(Cl)c3)Oc3cc2cc(c3O[C@@H]2O[C@H](CO)[C@@H](O)[C@H](O)[C@H]2O[C@H]2C[C@](C)(N)[C@H](O)[C@H](C)O2)Oc2ccc(cc2Cl)[C@H]1O [VANCOMYCIN] | – | – | – | – | – | 2 (≈ 1.38 µM) | – | – | – | –
6 | CCO[C@H](C)[C@H](N)C(=O)NC/C=C/Cn1cnc2cc(Cl)c(Cl)cc2c1=O | 0.2 | 4 | – | – | – | – | – | – | – | –
7 | C[C@@H](O)[C@H](N)C(=O)NS(=O)(=O)c1cccc(-c2ccc3[nH]ncc3c2)c1 | – | – | – | > 256 | > 256 | > 256 | > 256 | > 256 | > 256 | –
8 | CN[C@H](C(=O)NC/C=C/Cn1cnc2cc(Cl)c(Cl)cc2c1=O)[C@@H](C)O | 28.4 | 100 | 500 | 32 (≈ 80.1 µM) | 32 (≈ 80.1 µM) | 32 (≈ 80.1 µM) | 16 (≈ 40.1 µM) | 16 (≈ 40.1 µM) | 32 (≈ 80.1 µM) | Ratio IC50 (Salmonella enterica [7]): 3; Kd [8]: 400 nM; inhibition (Salmonella enterica [9]): Active; inhibition (Salmonella enterica [10]): Active; inhibition (Salmonella enterica [11]): Active
9 | N[C@@H](CO)C(=O)NC/C=C/Cn1cnc2cc(Cl)c(Cl)cc2c1=O | 0.6 | 2 | – | – | – | – | – | – | – | –
10 | O=C(CC1NCCCC1O)Cn1cnc2cc(Br)c(Cl)cc2c1=O (stereo unspecified) [HALOFUGINONE] | -1.5 | 4 | – | 64 (≈ 154 µM) | 64 (≈ 154 µM) | 128 (≈ 309 µM) | 128 (≈ 309 µM) | 64 (≈ 154 µM) | 64 (≈ 154 µM) | –
11 | CC(C)N[C@H](C(=O)NC/C=C/Cn1cnc2cc(Cl)c(Cl)cc2c1=O)[C@@H](C)O | 14.1 | 63 | 49300 | – | – | – | – | – | – | –
12 | CC1(C)S[C@@H]2[C@H](NC(=O)[C@H](N)c3ccccc3)C(=O)N2[C@H]1C(=O)O [AMPICILLIN] | – | – | – | – | – | – | 1 (≈ 2.86 µM) | 1 (≈ 2.86 µM) | 0.5 (≈ 1.43 µM) | –
13 | C[C@@H](O)[C@H](NCCF)C(=O)NC/C=C/Cn1cnc2cc(Cl)c(Cl)cc2c1=O | 19.1 | 99 | 2500 | 32 (≈ 74.2 µM) | 64 (≈ 148 µM) | 32 (≈ 74.2 µM) | 32 (≈ 74.2 µM) | 32 (≈ 74.2 µM) | 64 (≈ 148 µM) | –
14 | C[C@H](O)[C@@H](N)C(=O)NC/C=C/Cn1cnc2cc(Cl)c(Cl)cc2c1=O | 0.6 | 6 | – | – | – | – | – | – | – | –
15 | CC(C)(O)[C@H](N)C(=O)NC/C=C/Cn1cnc2cc(Cl)c(Cl)cc2c1=O | 0.9 | 0 | – | – | – | – | – | – | – | –
16 | C[C@@H](O)[C@H](NCC#N)C(=O)NC/C=C/Cn1cnc2cc(Cl)c(Cl)cc2c1=O | 18.8 | 93 | 9600 | – | – | – | – | – | – | –
